Screening results from PubChem BioAssay.
In the library only some 5.3% were active in any assay of this set; here they are far more common.
T cruzi repl: T. cruzi replication inhibition; inhibition, % (test concentration not listed); T. cruzi beta-gal in NIH3T3, luminescence, 90 h; 300,000 tested, 1.4% active; AID 1885;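 active means mean inhibition across valid replicates above about 55%, limit read from the data; inconclusive means mean below that limit but half or more replicates reach it; inactive means mean below it, under half of replicates reach it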;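 further: signal also drops with host cell toxicity which is not excluded here; 0% = plate median of DMSO wells and 100% = zero luminescence signal; higher percent means less beta-gal luminescence so fewer parasites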
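System – NIH/3T3 host cells with β-galactosidase reporter T. cruzi · Doses – single 50 nL compound addition per well in DMSO · Reagent – 5000 T. cruzi trypomastigotes/well · Medium – Low-serum DMEM with 2% FBS · Timing – ≥90 h infection period, 3 h prior cell attachment · Evaluation – parasite load inhibition, % · Technique – GalScreen luminescence, 60 min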
NLRP3 yeast inh: blocks the NALP3 inflammasome reconstituted in yeast; Yeast reconstituted NLRP3/ASC/caspase-1, beta-gal luminescence, 24 h; AID 2825; 330,000 tested, 0.39% active; inhibition, % at 10 µM;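 active means inhibition of 50% or more; inactive means inhibition below 50%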;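 further: plate controls were induced DMSO wells for no effect and uninduced yeast grown without galactose for full effect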
Calb FLC: affects C. albicans growth with fluconazole; 300,000 tested, 0.57% active; AID 1979; growth inhibition, % (no concentration beside the values); C. albicans CaCi-2 + fluconazole, Alamar Blue growth, 48 h;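 active means growth inhibition above about 58% in most replicates, limit read from the data, passing the limit was not always enough; inconclusive means exactly half the replicates above a set limit; inactive means most replicates below a set limit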;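 further: all wells also contain fluconazole at 8 µg/ml as a sub-toxic cotreatment; 0% = median of DMSO wells and 100% = median of geldanamycin control wells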
Beta apoptosis: blocks beta cell apoptosis | protection from apoptosis, % (test concentration not listed) | INS-1E cytokine-induced death, ATP luminescence, 48 h; percent of positive-control rescue, neutral wells zero | 300,000 tested, 0.8% active | AID 435005;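 active means Every replicate reaches about 75%, or at least half do and their mean reaches it too, limit read from the data; inconclusive means At least half of replicates reach the limit but their mean does not; inactive means Under half of replicates reach the limit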;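 further: 0% = cytokine-treated negative control wells and 100% = positive control rescue; higher means more ATP so stronger rescue from cytokine killing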
CSC inhib: blocks cancer stem cells. 300,000 tested, 1.1% active. inhibition, % at 7.5 µM. AID 2717. cancer stem cell-like cells viability, luminescence; in the data active means inhibition above about 75%; inconclusive means no clear call, values can overlap the other calls; tested in HMLE shEcad cells
Mdm2-MdmX inh: inhibitors of human Mdm2/MdmX interaction; O15151+Q00987; SaOS-2 split-luciferase Mdm2/MdmX complementation, luminescence; inhibition, % at 8 µM; 330,000 tested, 3% active;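 active means inhibition of at least 50% at 8 µM in the primary screen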
Target sequence (O15151 whole entry, looked up): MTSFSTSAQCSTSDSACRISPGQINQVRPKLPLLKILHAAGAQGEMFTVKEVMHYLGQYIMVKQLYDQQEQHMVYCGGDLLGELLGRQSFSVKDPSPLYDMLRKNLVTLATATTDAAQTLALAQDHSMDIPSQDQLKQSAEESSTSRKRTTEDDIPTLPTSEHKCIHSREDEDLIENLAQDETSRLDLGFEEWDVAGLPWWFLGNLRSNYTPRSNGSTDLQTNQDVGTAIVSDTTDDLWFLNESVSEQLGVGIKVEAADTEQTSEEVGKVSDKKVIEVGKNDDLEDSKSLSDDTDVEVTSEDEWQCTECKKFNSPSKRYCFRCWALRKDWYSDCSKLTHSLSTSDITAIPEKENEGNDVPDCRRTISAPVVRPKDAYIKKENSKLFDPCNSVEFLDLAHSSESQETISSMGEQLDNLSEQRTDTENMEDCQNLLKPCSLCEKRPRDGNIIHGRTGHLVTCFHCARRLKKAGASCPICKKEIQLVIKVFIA
Target sequence (Q00987 whole entry, looked up): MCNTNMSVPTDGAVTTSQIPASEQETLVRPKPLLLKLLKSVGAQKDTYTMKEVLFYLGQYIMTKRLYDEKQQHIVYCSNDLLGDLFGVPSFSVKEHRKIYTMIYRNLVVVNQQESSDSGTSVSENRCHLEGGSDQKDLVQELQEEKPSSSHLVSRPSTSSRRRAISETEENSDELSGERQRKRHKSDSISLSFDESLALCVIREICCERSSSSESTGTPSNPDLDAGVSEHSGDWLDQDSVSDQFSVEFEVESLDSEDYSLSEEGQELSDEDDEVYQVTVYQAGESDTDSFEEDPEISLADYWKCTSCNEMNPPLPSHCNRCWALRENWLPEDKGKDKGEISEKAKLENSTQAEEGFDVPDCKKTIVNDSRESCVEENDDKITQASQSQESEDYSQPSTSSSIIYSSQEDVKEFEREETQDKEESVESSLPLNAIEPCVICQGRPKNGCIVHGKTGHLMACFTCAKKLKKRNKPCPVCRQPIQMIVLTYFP
Mdm2 MdmX conf: human Mdm2/MdmX binding inhibition, confirmed | inhibition, % at 8 µM | luminescent assay | shares compounds with Mdm2-MdmX inh | 10,000 tested, 55% active; in the data active means inhibition above about 40%
FLuc counter: inhibits full-length luciferase, flagging false Mdm2/MdmX hits. shares compounds with Mdm2-MdmX inh. SaOS-2 full-length luciferase counterscreen, luminescence. inhibition, % at 8 µM. 6,200 tested, 77% active. AID 504607;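 active means mean inhibition at 8 µM reaching about 37%, which flags the compound as non-specific, limit read from the data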;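 further: p53-null SaOS-2 cells with luciferase driven by a doxycycline-inducible promoter; compound on cells about two nights before reading with doxycycline added after day one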
* hit, by the source's call; u = inconclusive; x = no result shown.

SMILES	T cruzi repl	NLRP3 yeast inh	Calb FLC	Beta apoptosis	CSC inhib	Mdm2-MdmX inh	Mdm2 MdmX conf	FLuc counter
CCCn1c(C)cc(/C=C(\C#N)C(=O)OCC(=O)Nc2ccc(OC)c(Cl)c2)c1C	8.0	5.2	0.9	-0.6	-9.4	-1.2	x	x
CC12CN(C(=O)c3ccc(Cl)cc3)C3(C#N)CC1CCC23C (centres undefined)	-5.8	10.4	u	-4.8	-5.4	19.5	x	x
CCCCN1C(C)=CC(=C2C(=O)c3ccccc3C2=O)C=C1C	15.5	14.6	-11.9	-1.4	-5.8	-8.9	x	x
COc1ccc(-c2csc(-n3ncc(-c4ccccn4)c3N)n2)cc1	2.8	-12.3	29.2	1.8	x	57.5*	5.8	x
COCCn1c(C)cc(C2=NNC(=Nc3ccccc3)SC2)c1C	6.6	-0.6	-3.2	-5.6	-4.2	62.1*	72.8*	81.4*
Cc1cc(C)nc(NC(=O)c2c(F)c(F)c(F)c(C(=O)Nc3cc(C)cc(C)n3)c2F)c1	-15.0	-11.9	17.5	-59.0	44.3	83.0*	65.0*	17.9
Cc1cccc(NC(=O)CSc2nnc(NC(=O)c3ccc(S(=O)(=O)N4CCOCC4)cc3)s2)c1C	-10.0	7.7	26.8	-4.4	-9.4	-2.4	x	x
CCCCNC(=O)c1sc(=S)n2c1[nH]c(=O)c1ccccc12	-10.8	-9.4	48.2	4.3	26.5	24.4	x	x
CCCCNC(=O)Oc1cc(CCl)on1	-30.9	-13.7	-15.6	-2.9	-4.1	7.4	x	x
CN(C)CCOc1ccc2ccccc2c1	26.7	-1.2	-7.1	3.0	4.6	2.8	x	x
CC(=O)N1CCc2cc(S(=O)(=O)N3CCCCC3C)ccc21 (centres undefined)	-3.1	11.1	-2.1	-4.0	-2.4	28.0	x	x
Cn1cnc([N+](=O)[O-])c1S(=O)(=O)c1cccc(Cl)c1	26.0	-28.0	6.0	-20.2	32.6	68.3*	34.1	21.1
COc1ccc(C(=O)NC(=S)NNC(=O)c2cnccn2)cc1	22.0	-3.0	118.4*	76.8*	88.2*	64.2*	56.8*	40.6*
O=C(CSc1ccccn1)Nc1ccc(Br)cn1	9.6	35.6	-17.8	-2.4	1.3	-2.5	x	x
COc1cc(OC)c2c(-c3cccc(-c4ccoc4)c3)cc(=O)oc2c1	x	x	x	x	x	49.1	x	x
Cn1nc(-c2ccc(OCC(=O)Nc3cccnc3)cc2)c2ccccc2c1=O	-4.1	-0.2	0.3	-2.1	5.8	63.7*	6.2	x
O=C(Nc1cccc(Cl)c1)c1cccc(Oc2ccc([N+](=O)[O-])cc2Cl)c1	-11.7	30.8	-5.7	0.9	63.1	60.7*	11.1	x
Cc1cccc2cc(C#N)c(SCc3nnc(-c4ccccc4[N+](=O)[O-])o3)nc12	-1.8	11.7	10.5	-0.5	0.8	58.8*	16.6	x
CCCCCCCCCC(=O)N[C@@H]1c2cc(OC)c(OC)cc2C[C@H]1OCc1ccccc1	x	x	x	x	x	89.4*	69.2*	35.8
O=C1[C@H](Oc2ccccc2)[C@@H](c2ccccc2)N1c1ccncc1	x	x	x	x	x	50.1*	-1.2	x
Cn1nnnc1SCC(=O)Nc1cc(C(F)(F)F)ccc1N1CCOCC1	3.4	9.6	-1.7	-3.5	-2.1	12.8	x	x
Cc1ccc(C(=O)N/C(=C\c2ccc(-c3ccc(Br)cc3)o2)C(=O)NCCCN(C)C)cc1	77.1*	7.8	11.1	100.4*	u	100.2*	99.2*	54.7*
Cc1cc(C(=O)N/N=C/c2ccc(N(C)C)cc2)c2ccccc2n1	-1.8	6.4	3.6	-1.4	43.5	36.0	x	x
Cc1cc(C)n(-c2nc3c(c(=O)[nH]c(=O)n3C)n2Cc2ccc(F)cc2)n1	0.0	5.8	11.1	-1.8	3.9	-4.4	x	x
Cn1cccc1C(=O)NC(=O)COC(=O)c1ccc(S(C)(=O)=O)c([N+](=O)[O-])c1	x	5.5	x	-58.2	53.5	64.2*	40.0	40.0*
SMILES	T cruzi repl	NLRP3 yeast inh	Calb FLC	Beta apoptosis	CSC inhib	Mdm2-MdmX inh	Mdm2 MdmX conf	FLuc counter
Nc1ncnc2c1ncn2Cc1ccccc1	-7.1	10.3	4.6	0.8	1.5	-6.1	x	x
Oc1ccccc1Nc1nc(NCc2ccco2)c2ccccc2n1	15.4	20.7	-3.7	18.4	x	28.2	x	x
CCc1cc2c(CN3CCN(Cc4ccccc4)CC3)cc(=O)oc2cc1O	44.0	7.2	-14.3	4.4	4.6	19.3	x	x
CN(C)S(=O)(=O)c1cccc(NC(=O)CSc2cccc3cccnc23)c1	60.2*	16.0	0.9	x	84.1*	97.5*	48.7*	17.4
COc1ccc2cc(C(=O)/C=C/c3cc(OC)c(O)c(OC)c3)ccc2c1	-44.8	21.5	14.1	x	54.7	0.1	x	x
C=CCNc1nc(NCc2ccccc2)c(C#N)c2c1CN(C)CC2	51.8	19.6	-0.8	-8.7	-11.1	73.8*	51.5*	61.3*
Cc1ccc(S(=O)(=O)N2CCN(c3ccc(S(=O)(=O)N4CCOCC4)cn3)CC2)cc1	10.8	6.6	11.8	1.2	55.3	65.9*	-16.0	x
CSc1nc(N(C)NC(=O)c2ccccc2)c2ccccc2n1	-6.9	5.6	-0.7	13.4	x	55.9*	52.5*	69.2*
COc1ccc(-n2cnc3ccccc32)cc1	-1.8	23.3	-16.9	-9.2	12.8	46.7	x	x
CC1(C)Cc2c(sc3ncnc(NNC(=S)NCc4ccccc4)c23)CO1	-51.6	12.1	22.9	-4.5	43.7	54.2*	63.5*	84.4*
CCOC(=O)c1ccc(N2CCOCC2)c(NC(=O)c2c(-c3ccccc3)noc2C)c1	10.5	19.6	-2.4	x	53.1	60.0*	67.1*	54.0*
CC1(C)CC(=O)C2=C(C1)NC1=C(C(=O)c3ccccc31)C2c1ccc(Cl)cc1 (centres undefined)	31.1	16.0	-2.7	1.2	44.0	57.7*	16.8	x
CCOC(=O)c1c(NC(=O)COc2ccccc2)sc2c1CC(C)(C)NC2(C)C	28.9	30.9	-6.1	-9.1	7.0	77.0*	41.4*	54.4*
Cc1cc(C)cc(N(CC(=O)NC(C)(C)C)C(=O)CNC(=O)c2cccs2)c1	5.0	2.1	-5.4	-1.4	-0.3	21.2	x	x
C[C@@H](NC(=O)[C@@H]1Cc2ccccc2CN1C(=O)OC(C)(C)C)C(=O)NC1CCCCC1	1.0	19.1	-25.1	0.1	23.6	-12.1	x	x
Cc1sc2ncnc(N3CCC(C(=O)Nc4nc(-c5ccc(F)cc5)cs4)CC3)c2c1C	43.5	31.1	-2.0	x	35.7	94.2*	90.0*	60.3*
Cc1cc(Sc2ncnc(N)c2[N+](=O)[O-])ncn1	53.3	26.5	101.1*	-40.8	37.0	93.1*	-0.8	x
